Reference: ChEMBL document CHEMBL1134490, “Estradiol-16alpha-carboxylic acid esters as locally active estrogens” (2001)

Key:
[1] = test system: esterase (Rattus norvegicus); test: Relative hydrolytic activity against esterase in rat hepatic microsomes; conditions: Liver
Ishikawa = test: Relative stimulation of alkaline phosphatase (AlkP) activity in Ishikawa cells; assay type: functional, Homo sapiens
Method in brief: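 Ishikawa cells in phenol red-free medium with charcoal-stripped bovine serum, exposed for 3 days to steroid over at least 6 orders of magnitude of concentration. Cells were freeze-thawed, then given 5 mM p-nitrophenyl phosphate at pH 9.8, read kinetically at 405 nm. RSA = (1/EC50 analogue)/(1/EC50 E2) × 100. At least three experiments in duplicate.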

Structure (SMILES)	RHA [1]	RSA (Ishikawa)
COC(=O)CC[C@@H]1C[C@H]2[C@@H]3CCc4cc(O)ccc4[C@H]3CC[C@]2(C)[C@H]1O	910	0
CCOC(=O)C[C@@H]1C[C@H]2[C@@H]3CCc4cc(O)ccc4[C@H]3CC[C@]2(C)[C@H]1O	700	0.3
COC(=O)C[C@@H]1C[C@H]2[C@@H]3CCc4cc(O)ccc4[C@H]3CC[C@]2(C)[C@H]1O	340	0.5
CC(C)OC(=O)[C@@H]1C[C@H]2[C@@H]3CCc4cc(O)ccc4[C@H]3CC[C@]2(C)[C@H]1O	–	0.1
C[C@]12CC[C@@H]3c4ccc(O)cc4CC[C@H]3[C@@H]1C[C@@H](CCC(=O)O)[C@@H]2O	–	0
C[C@]12CC[C@@H]3c4ccc(O)cc4CC[C@H]3[C@@H]1CCC2=O [ESTRONE]	–	7
C[C@]12CC[C@@H]3c4ccc(O)cc4CC[C@H]3[C@@H]1C[C@@H](CC(=O)O)[C@@H]2O	–	0
